Screening results as filed in PubChem.
Diaphorase inh – counter-screen for diaphorase-based assays: diaphorase inhibitors and chemical oxidizers; diaphorase resazurin-to-resorufin fluorescence, NADH, 16 min; bacterial (C. kluyveri) enzyme, not human; inhibition, % at 20 µM; actives 0.69% (n = 190,000); AID 1217;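 active means primary screen inhibition at 20 µM above a set limit, cut at about 50% in these data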
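Detection: fluorescence of resorufin formed from resazurin, Ex 544/Em 590 nm; test system: Clostridium kluyveri diaphorase enzyme; amount: 0.14 U/mL diaphorase, enzyme working solution; times: 16-min room-temperature incubation before reading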
ROMK mod – modulates human ROMK potassium channel activity | P48048 | Tet-inducible ROMK, thallium flux fluorescence; actives lie on both sides | B-score at 10 µM | actives 2% (n = 130,000);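 active means signal ratio slope over the read window, or its plate-corrected B-score, at least 3 SD from the plate mean, either direction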;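 further: B-score of the F/F0 ratio slope over 7 to 12 s after thallium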
Target sequence (P48048 whole entry, looked up): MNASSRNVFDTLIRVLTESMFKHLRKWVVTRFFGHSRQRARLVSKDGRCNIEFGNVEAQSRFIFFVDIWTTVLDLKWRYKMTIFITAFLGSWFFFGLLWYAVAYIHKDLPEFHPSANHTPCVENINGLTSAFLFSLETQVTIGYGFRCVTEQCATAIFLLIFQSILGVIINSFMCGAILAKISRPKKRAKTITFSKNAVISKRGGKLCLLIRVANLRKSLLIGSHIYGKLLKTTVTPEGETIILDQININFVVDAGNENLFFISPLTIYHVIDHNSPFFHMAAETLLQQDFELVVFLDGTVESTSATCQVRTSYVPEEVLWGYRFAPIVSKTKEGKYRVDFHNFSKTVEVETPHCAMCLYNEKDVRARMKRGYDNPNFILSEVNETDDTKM
Cl transport mod – KCC2 (human) Cl- transport modulation | KCC2 cells, thallium flux FluoZin-2 fluorescence | Q9H2X9 | actives 2.2% (n = 190,000) | B-score of Tl+ flux slope (higher = more flux/activation; lower = inhibition) at 10 µM | AID 1456;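 active means thallium flux slope and its plate-corrected score both differing from the plate sample mean at a set confidence after two filtering rounds, in either direction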;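 further: slope of fluorescence scaled to starting intensity during 10 to 20 s after thallium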
Diaphorase act – counter-screen for diaphorase-based assays: diaphorase activators and chemical reducers | activation factor at 20 µM | actives 0.005% (n = 190,000) | AID 1229 | Diaphorase/resazurin coupled assay, resorufin fluorescence, 16 min; hits give high values; 1 = vehicle wells, 0 = NADH-free wells;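 active means diaphorase activity raised at least twofold by the compound at 20 µM; inactive means activation factor below 2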
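Material: Purified diaphorase enzyme from Clostridium kluyveri | Buffer or medium: 50 mM HEPES pH 7.4 with 4.542 mM MgCl2, 0.005% Tween 20 | Times: 16 min enzyme reaction, ambient temperature | Signal: Red resorufin fluorescence at 544/590 nm excitation/emission | Measure: Increased resorufin signal from activators or reducing compounds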
WT yeast gro inh – growth inhibition of WT yeast, mitochondrial fusion screen; AID 1362; mitochondrial fusion phenotypic screen, WT strain; inhibition, % at 10 µM; actives 2.1% (n = 190,000); in the data active means inhibition above about 58%; tested in S. cerevisiae
Lmaj promast – inhibitors of Leishmania major promastigote growth; Leishmania major promastigotes, resazurin fluorescence viability; inhibition, % at 10 µM; actives 9% (n = 200,000); AID 1063; in the data active means inhibition above about 50%;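 further: promastigotes grown with compound for 44 hours at 28 °C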
KCC2 secondary – KCC2 (human) modulation, secondary assay; normalised thallium flux (F/F0 slope) at 10 µM; shares compounds with Cl transport mod; HEK293-KCC2, thallium flux, FluoZin2 fluorescence; hits give high values; actives 15% (n = 3,700);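 active means thallium flux slope above the same plate's solvent-only control mean plus 3 SD; inconclusive means the two replicate wells disagree; inactive means no significant difference from solvent-only control wells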
KCC2 bumet counter – thallium flux persisting under bumetanide in KCC2 cells, counter-screen secondary assay; shares compounds with Cl transport mod; HEK293-KCC2 + bumetanide/ouabain, thallium flux FluoZin2; hits give high values; normalized thallium flux at 10 µM; actives 49% (n = 3,700); AID 1714;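 active means thallium entry rate above the same plate's blocked-transporter control wells by more than 3 SD; inconclusive means the two repeat wells disagree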;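 further: raw slope of fluorescence over initial fluorescence between 10 and 20 s after thallium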
KCC2 secondary2 – KCC2 (human) modulation, second secondary assay | normalized thallium flux at 10 µM | actives 23% (n = 3,700) | HEK293-KCC2, thallium flux FluoZin2 fluorescence; actives lie on both sides; F/F0 rise rate, 10–20 s post-thallium | shares compounds with Cl transport mod;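 active means thallium flux slope more than 3 SD above or below the plate's solvent-only control mean, mostly below; inconclusive means the two repeat wells disagreed; inactive means no significant shift from solvent-only controls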
HEK counter1 – parental HEK flux effect, counter-screen; shares compounds with Cl transport mod; HEK293 parental cells, thallium flux FluoZin2, ouabain; baseline-ratio fluorescence slope, 10–20 s after thallium; thallium flux rate (normalised fluorescence) at 10 µM; actives 46% (n = 3,700); AID 1716;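 active means thallium flux rate significantly above the same plate's solvent-only control wells, beyond their mean plus 3 SD; inconclusive means the two replicate wells gave conflicting results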
KCC2 retest ouab – confirmation of human KCC2 modulators with ouabain; shares compounds with Cl transport mod; HEK293-KCC2, thallium flux FluoZin2 fluorescence; bidirectional: low = inhibitor, high = activator; raw Tl+ flux slope (below DMSO = inhibition, above = activation) at 10 µM; actives 48% (n = 3,700); AID 1717;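 active means thallium flux slope beyond 3 SD from same-plate DMSO control mean in most replicates, usually higher, sometimes lower; inconclusive means repeat tests gave conflicting results; inactive means no significant difference from controls in most replicates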;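 further: slope of initial-normalized fluorescence between seconds 10 and 20 after thallium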
HEK293 Tl flux2 – acts in parental HEK cells, second KCC2 counter-screen. HEK293 parental, thallium flux FluoZin-2 fluorescence slope. thallium flux slope at 10 µM. actives 33% (n = 3,700). shares compounds with Cl transport mod. AID 1718;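 active means thallium flux slope above the same plate's solvent-control mean plus 3 SD in both duplicate wells; inconclusive means duplicate wells that disagreed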;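 further: run without ouabain in cells lacking the KCC2 cotransporter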
Of the large screens only hits and unclear results are named; the others gave an inactive call (follow-up assays come after a bar, where shown). An excerpt weighted towards active compounds, which were near 12% of everything screened.

CC(C)(C)OC(=O)N[C@@H](Cc1ccccc1)c1nnc(S(=O)(=O)Cc2cccc(F)c2)o1	none (no result: Cl transport mod)
COC(=O)CCN(C(=O)c1ccc(OC(C)=O)cc1)c1ccccn1	Cl transport mod -3.81 (no result: ROMK mod) | KCC2 secondary inactive | KCC2 bumet counter inactive | KCC2 secondary2 inactive | HEK counter1 inactive | KCC2 retest ouab inactive | HEK293 Tl flux2 inactive
CC1=NN(c2nc(-c3ccccc3)cs2)C(=O)C1N=Nc1ccccc1 (stereo not given)	Cl transport mod 6.6 | KCC2 secondary inactive | KCC2 bumet counter 0.051 | KCC2 secondary2 inactive | HEK counter1 0.015 | KCC2 retest ouab inconclusive | HEK293 Tl flux2 inactive
Cc1ccc2c(c1)nnn2C1CCN(CC(=O)Nc2ccc3c(c2)OCCO3)CC1	none (no result: Cl transport mod)
Cc1ccc(C(=O)N/N=C/c2ccc([N+](=O)[O-])s2)cc1	Cl transport mod 6.6, Lmaj promast 99 (no result: ROMK mod) | KCC2 secondary inactive | KCC2 bumet counter 0.015 | KCC2 secondary2 inactive | HEK counter1 0.016 | KCC2 retest ouab inconclusive | HEK293 Tl flux2 inconclusive
COC(=O)C(NS(C)(=O)=O)(c1c(C)[nH]c2ccccc12)C(F)(F)F (stereo not given)	Cl transport mod -4.42 | KCC2 secondary inactive | KCC2 bumet counter inconclusive | KCC2 secondary2 inactive | HEK counter1 inactive | KCC2 retest ouab inactive | HEK293 Tl flux2 inactive
CCCCCN1C/C=C\C(c2ccc(OC)cc2)N(Cc2ccc(F)cc2)C(=O)C1 (stereo not given)	Cl transport mod -2.52 (no result: Diaphorase inh, ROMK mod, Diaphorase act, WT yeast gro inh, Lmaj promast) | KCC2 secondary inactive | KCC2 bumet counter inactive | KCC2 secondary2 inconclusive | HEK counter1 inactive | KCC2 retest ouab 0.017 | HEK293 Tl flux2 inactive
CC1(C)N(OCc2ccccc2)C(=O)C(=O)N(OCc2ccccc2)C1(C)C	none (no result: ROMK mod, Cl transport mod)
COc1ccc(OC)c(NC(=O)C(=O)NNC(=O)c2cccs2)c1	Cl transport mod 9.9 (no result: ROMK mod) | KCC2 secondary 0.015 | KCC2 bumet counter 0.063 | KCC2 secondary2 inactive | HEK counter1 0.022 | KCC2 retest ouab 0.04 | HEK293 Tl flux2 0.015
O=C(O)c1cc([N+](=O)[O-])ccc1NCc1ccccc1Cl	Cl transport mod -4.53 | KCC2 secondary inconclusive | KCC2 bumet counter 0.00558 | KCC2 secondary2 0.0225 | HEK counter1 inconclusive | KCC2 retest ouab 0.0115 | HEK293 Tl flux2 inactive
O=C1Nc2ccccc2C(O)(C(=O)N2CCCCC2)N1c1ccccc1 (stereo not given)	none (no result: ROMK mod)
Cc1cc(C(=O)CN2C(=O)CN(C)C2=O)c(C)n1-c1cccc(S(=O)(=O)N2CCOCC2)c1	none
CCC(=O)c1ccc(OCC(=O)NCC2(N3CCCCC3)CCCCC2)cc1	none
CCN(CC)CC(=O)N1c2ccccc2CCc2ccc(NC(=O)c3cc(OC)c(OC)c(OC)c3)cc21	none (no result: Diaphorase inh, Diaphorase act, WT yeast gro inh, Lmaj promast)
CC(Sc1nnnn1C)C(=O)Nc1ccc2c(c1)OCCO2 (stereo not given)	none
Cn1nnnc1SCC1=C(C(=O)O)N2C(=O)C(NC(=O)C3CC3c3ccccc3)C2SC1 (stereo not given)	Cl transport mod -5.42 | KCC2 secondary inactive | KCC2 bumet counter inactive | KCC2 secondary2 inactive | HEK counter1 inconclusive | KCC2 retest ouab inactive | HEK293 Tl flux2 inactive
COc1ccccc1NC(=O)CN1CCC(c2nc3ccccc3[nH]2)CC1	none
Cc1[nH]c(=S)c(C#N)c2c1CCCC2	Cl transport mod 3.8 | KCC2 secondary inactive | KCC2 bumet counter 0.0086 | KCC2 secondary2 inactive | HEK counter1 0.011 | KCC2 retest ouab inactive | HEK293 Tl flux2 inactive
CCCc1cc(C(=O)Nc2sc(C)c(CC)c2C#N)no1	Cl transport mod 9.7 (no result: ROMK mod) | KCC2 secondary inactive | KCC2 bumet counter 0.026 | KCC2 secondary2 inactive | HEK counter1 0.021 | KCC2 retest ouab 0.029 | HEK293 Tl flux2 0.013
Cc1ccc(C(=O)Nc2ccc(S(=O)(=O)N3CCCC3)cc2)s1	none
COC(C[C@@H]1O[C@@H]1[C@H](O)[C@H](C)OCc1ccccc1)OC	none (no result: Diaphorase inh, ROMK mod, Cl transport mod, Diaphorase act, WT yeast gro inh, Lmaj promast) | KCC2 secondary inactive | KCC2 bumet counter inactive | KCC2 secondary2 inactive | HEK counter1 inactive | KCC2 retest ouab inactive | HEK293 Tl flux2 inactive
CSC1=C(C#N)C(c2ccc3c(c2)OCO3)C2=C(CCCC2=O)N1 (stereo not given)	none (no result: ROMK mod)
S=c1[nH]nc(-c2ccccc2)n1/N=C/c1cccs1	none (no result: ROMK mod, Cl transport mod) | KCC2 secondary inactive | KCC2 bumet counter 0.04 | KCC2 secondary2 0.043 | HEK counter1 0.025 | KCC2 retest ouab 0.037 | HEK293 Tl flux2 0.027
NS(=O)(=O)c1ccc(NC(=S)Nc2ccc(F)c(F)c2)cc1	none
S=c1nccc(-c2ccc3c(c2)CCO3)[nH]1	Cl transport mod 4.6 (no result: Diaphorase inh, Diaphorase act, WT yeast gro inh, Lmaj promast) | KCC2 secondary inactive | KCC2 bumet counter 0.011 | KCC2 secondary2 inactive | HEK counter1 0.013 | KCC2 retest ouab 0.021 | HEK293 Tl flux2 0.016
Cc1ccccc1NC(=S)N=Nc1c(O)n(C)c2ccc(S(=O)(=O)N3CCOCC3)cc12	Cl transport mod 15 | KCC2 secondary inactive | KCC2 bumet counter 0.07 | KCC2 secondary2 inactive | HEK counter1 0.023 | KCC2 retest ouab inconclusive | HEK293 Tl flux2 inconclusive
Cc1ccc(C(=O)Nc2nc3ccccc3c(=O)s2)cc1	Cl transport mod 41 | KCC2 secondary 0.027 | KCC2 bumet counter 0.14 | KCC2 secondary2 0.054 | HEK counter1 0.079 | KCC2 retest ouab 0.11 | HEK293 Tl flux2 0.029
CC(C)Cn1c(-c2csc(C(C)C)c2)n[nH]c1=S	Cl transport mod 21, WT yeast gro inh 67 | KCC2 secondary 0.015 | KCC2 bumet counter 0.08 | KCC2 secondary2 inactive | HEK counter1 0.032 | KCC2 retest ouab 0.056 | HEK293 Tl flux2 0.012
CCOC(=O)c1[nH]c(C)c(C(=O)NCc2ccco2)c1C	none
COc1ccc2nc(N=Nc3c(O)ccc4ccccc34)sc2c1	Cl transport mod 14, Lmaj promast 99 | KCC2 secondary 0.013 | KCC2 bumet counter 0.05 | KCC2 secondary2 inactive | HEK counter1 0.025 | KCC2 retest ouab 0.034 | HEK293 Tl flux2 0.016
Cc1ccc(-n2ncc(-c3nn[nH]n3)c2N)cc1	none (no result: Diaphorase inh, Diaphorase act, WT yeast gro inh, Lmaj promast)
